Assay results: ChEMBL document CHEMBL1671677, “Role of AbeS, a novel efflux pump of the SMR family of transporters, in resistance to antimicrobial agents in Acinetobacter baumannii” (2009)
≈ marks a conversion by molar mass, not a printed value. Calls of active or inactive are those of the source.

Legend:
Acinetobacter baumannii [1] = test: Antibacterial activity against abeS-deficient Acinetobacter baumannii AC0037 by CLSI broth microdilution method; assay type: functional
[2] = target: T1, QacEdelta1 SMR family efflux pump (Acinetobacter baumannii) (UniProt Q2FD83); test: Inhibition of Acinetobacter baumannii abeS expressed in Escherichia coli KAM32 assessed as decrease in increase in bromide accumulation
T1 sequence (whole entry): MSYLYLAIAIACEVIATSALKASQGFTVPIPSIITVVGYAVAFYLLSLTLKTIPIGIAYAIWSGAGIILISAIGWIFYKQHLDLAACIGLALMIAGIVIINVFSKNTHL
Summary of the method: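 EtBr accumulation in E. coli KAM32 (lacks AcrAB, YdhE) carrying pUC18 or pVBS1 (abeS). CCCP, a proton motive force uncoupler, added to 25 μg/ml final after 20 min with substrate. Cells lysed; supernatant fluorescence read at excitation 530 nm, emission 600 nm. Relative fluorescence taken as accumulated EtBr. Mean plus SD of three independent experiments.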

Escherichia coli [3] = test: Antibacterial activity against Escherichia coli KAM32 harboring plasmid pUC18 by CLSI broth microdilution method; assay type: functional
Escherichia coli [4] = test: Antibacterial activity against Escherichia coli KAM32 harboring recombinant plasmid pVBS1 encoding Acinetobacter baumannii abeS gene by CLSI broth microdilution method; assay type: functional
Acinetobacter baumannii [5] = test: Antibacterial activity against Acinetobacter baumannii AC0037 by CLSI broth microdilution method; assay type: functional
Acinetobacter baumannii [6] = test: Ratio of MIC for Acinetobacter baumannii AC0037 to MIC for abeS-deficient Acinetobacter baumannii AC0037; assay type: functional
Summary of the method: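 MICs were determined by broth dilution and interpreted per CLSI criteria for the parental A. baumannii AC0037 and its abeS null mutant. The mutant was made by electroporating a plasmid carrying abeS disrupted by a kanamycin-resistance cassette, for double homologous recombination, and selected on 50 μg/ml kanamycin plus 80 μg/ml ticarcillin. The ratio is the parental MIC over the mutant MIC.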

Acinetobacter baumannii [7] = test: Antibacterial activity against abeS sigma abeS-deficient Acinetobacter baumannii AC0037 by CLSI broth microdilution method; assay type: functional
Escherichia coli [8] = test: Ratio of MIC for Escherichia coli KAM32 harboring recombinant plasmid pVBS1 encoding Acinetobacter baumannii abeS gene to MIC for Escherichia coli KAM32 harboring plasmid pUC18
Escherichia coli [9] = test: Antibacterial activity against Escherichia coli KAM32 harboring plasmid pUC18 by CLSI broth microdilution method in presence of 25 ug/ml efflux pump inhibitor CCCP; assay type: functional
Escherichia coli [10] = test: Antibacterial activity against Escherichia coli KAM32 harboring recombinant plasmid pVBS1 encoding Acinetobacter baumannii abeS gene by CLSI broth microdilution method in presence of 25 ug/ml efflux pump inhibitor CCCP; assay type: functional

SMILES	Activity (Acinetobacter baumannii [1])	inhibition [2]	MIC (Escherichia coli [3])	MIC (Escherichia coli [4])	MIC (Acinetobacter baumannii [5])	MIC (Acinetobacter baumannii [1])	Ratio (Acinetobacter baumannii [6])	MIC (Acinetobacter baumannii [7])	Ratio (Escherichia coli [8])	MIC (Escherichia coli [9])	MIC (Escherichia coli [10])
CC(C)(O/N=C(\C(=O)N[C@@H]1C(=O)N2C(C(=O)[O-])=C(C[n+]3ccccc3)CS[C@H]12)c1csc(N)n1)C(=O)O	inactive										
C[C@@H](O)[C@H]1C(=O)N2C(C(=O)O)=C(SCCNC=N)C[C@H]12	inactive										
C[C@@H](O)[C@H]1C(=O)N2C(C(=O)O)=C(S[C@@H]3CN[C@H](C(=O)N(C)C)C3)[C@H](C)[C@H]12	inactive										
N#CC(C#N)=NNc1cccc(Cl)c1		Active									
CN(C)c1ccc2cc3ccc(N(C)C)cc3nc2c1 [ACRIDINE ORANGE]			16 µg/mL (≈ 60.3 µM)	80 µg/mL	200 µg/mL (≈ 754 µM)	50 µg/mL (≈ 188 µM)	4	125 µg/mL (≈ 471 µM)	5		
NCC[C@H](O)C(=O)N[C@@H]1C[C@H](N)[C@@H](O[C@H]2O[C@H](CN)[C@@H](O)[C@H](O)[C@H]2O)[C@H](O)[C@H]1O[C@H]1O[C@H](CO)[C@@H](O)[C@H](N)[C@H]1O [AMIKACIN]			1 µg/mL (≈ 1.71 µM)	2 µg/mL	256 µg/mL (≈ 437 µM)	256 µg/mL (≈ 437 µM)	1	256 µg/mL (≈ 437 µM)	2	0.15 µg/mL	0.15 µg/mL
CCBr [BROMOETHANE]			2 µg/mL (≈ 18.4 µM)	8 µg/mL	1020 µg/mL (≈ 9400 µM)	128 µg/mL (≈ 1170 µM)	8	> 512 µg/mL	4		
O=C(N[C@H](CO)[C@H](O)c1ccc([N+](=O)[O-])cc1)C(Cl)Cl [CHLORAMPHENICOL]			0.2 µg/mL (≈ 0.619 µM)	0.2 µg/mL	256 µg/mL (≈ 792 µM)	64 µg/mL (≈ 198 µM)	4	128 µg/mL (≈ 396 µM)	1		
N=C(NCCCCCCNC(=N)NC(=N)Nc1ccc(Cl)cc1)NC(=N)Nc1ccc(Cl)cc1 [CHLORHEXIDINE]			2 µg/mL (≈ 3.96 µM)	4 µg/mL	32 µg/mL (≈ 63.3 µM)	16 µg/mL (≈ 31.7 µM)	2	32 µg/mL (≈ 63.3 µM)	2		
N=C(N)c1ccc(-c2cc3ccc(C(=N)N)cc3[nH]2)cc1 [DAPI]			0.5 µg/mL (≈ 1.8 µM)	2 µg/mL	2 µg/mL (≈ 7.21 µM)	0.5 µg/mL (≈ 1.8 µM)	4	2 µg/mL (≈ 7.21 µM)	4		
C[C@H](CCC(=O)O)[C@H]1CC[C@H]2[C@@H]3CC[C@@H]4C[C@H](O)CC[C@]4(C)[C@H]3C[C@H](O)[C@]12C [DEOXYCHOLIC ACID]			125 µg/mL (≈ 318 µM)	3120 µg/mL	> 2050 µg/mL	128 µg/mL (≈ 326 µM)	>16	512 µg/mL (≈ 1300 µM)	25	< 0.25 µg/mL	5 µg/mL
CC[C@H]1OC(=O)[C@H](C)[C@@H](O[C@H]2C[C@@](C)(OC)[C@@H](O)[C@H](C)O2)[C@H](C)[C@@H](O[C@@H]2O[C@H](C)C[C@H](N(C)C)[C@H]2O)[C@](C)(O)C[C@@H](C)C(=O)[C@H](C)[C@@H](O)[C@]1(C)O [ERYTHROMYCIN]			4 µg/mL (≈ 5.45 µM)	24 µg/mL	64 µg/mL (≈ 87.2 µM)	8 µg/mL (≈ 10.9 µM)	8	32 µg/mL (≈ 43.6 µM)	6	< 0.05 µg/mL	0.25 µg/mL
CCn1cc(C(=O)O)c(=O)c2ccc(C)nc21 [NALIDIXIC ACID]			1 µg/mL (≈ 4.31 µM)	1 µg/mL	256 µg/mL (≈ 1100 µM)	128 µg/mL (≈ 551 µM)	2	256 µg/mL (≈ 1100 µM)	1		
CCn1cc(C(=O)O)c(=O)c2cc(F)c(N3CCNCC3)cc21 [NORFLOXACIN]			0.06 µg/mL (≈ 0.188 µM)	0.12 µg/mL	512 µg/mL (≈ 1600 µM)	256 µg/mL (≈ 802 µM)	2	> 128 µg/mL	2	0.001 µg/mL	0.001 µg/mL
CO[C@@H]1[C@@H](OC(N)=O)[C@@H](O)[C@H](Oc2ccc3c(O)c(NC(=O)c4ccc(O)c(CC=C(C)C)c4)c(=O)oc3c2C)OC1(C)C [NOVOBIOCIN]			4 µg/mL (≈ 6.53 µM)	20 µg/mL	120 µg/mL (≈ 196 µM)	40 µg/mL (≈ 65.3 µM)	3	84 µg/mL (≈ 137 µM)	5	< 0.5 µg/mL	< 0.5 µg/mL
C[n+]1ccc(-c2cc[n+](C)cc2)cc1.[Cl-].[Cl-] [PARAQUAT DICHLORIDE]			64 µg/mL	128 µg/mL	800 µg/mL	400 µg/mL	2	800 µg/mL	2	< 2.5 µg/mL	< 2.5 µg/mL
COC(=O)c1ccccc1-c1c2ccc(=N)cc-2oc2cc(N)ccc12.Cl [RHODAMINE123]			8 µg/mL	32 µg/mL	128 µg/mL	64 µg/mL	2	128 µg/mL	4		
CO[C@H]1/C=C/O[C@@]2(C)Oc3c(C)c(O)c4c(O)c(c(/C=N/N5CCN(C)CC5)c(O)c4c3C2=O)NC(=O)/C(C)=C\C=C\[C@H](C)[C@H](O)[C@@H](C)[C@@H](O)[C@@H](C)[C@H](OC(C)=O)[C@@H]1C [RIFAMPIN]					2 µg/mL (≈ 2.43 µM)	2 µg/mL (≈ 2.43 µM)		2 µg/mL (≈ 2.43 µM)			
CCCCCCCCCCCCOS(=O)(=O)[O-].[Na+] [SODIUM LAURYL SULFATE]			50 µg/mL	800 µg/mL	> 256 µg/mL	16 µg/mL	>16	128 µg/mL	16	< 5 µg/mL	< 5 µg/mL
CN(C)[C@@H]1C(O)=C(C(N)=O)C(=O)[C@@]2(O)C(O)=C3C(=O)c4c(O)cccc4[C@@](C)(O)[C@H]3C[C@@H]12 [TETRACYCLINE]			0.5 µg/mL (≈ 1.13 µM)	1 µg/mL	64 µg/mL (≈ 144 µM)	64 µg/mL (≈ 144 µM)	1	64 µg/mL (≈ 144 µM)	2		
[Cl-].c1ccc([P+](c2ccccc2)(c2ccccc2)c2ccccc2)cc1 [TETRAPHENYLPHOSPHONIUM CHLORIDE]			8 µg/mL	16 µg/mL	1500 µg/mL	300 µg/mL	5	> 500 µg/mL	2	0.25 µg/mL	0.25 µg/mL
COc1cc(Cc2cnc(N)nc2N)cc(OC)c1OC [TRIMETHOPRIM]			0.125 µg/mL (≈ 0.431 µM)	0.2 µg/mL	64 µg/mL (≈ 220 µM)	64 µg/mL (≈ 220 µM)	1	64 µg/mL (≈ 220 µM)	2		
